Source: ChEMBL document CHEMBL1145212, “Fluorinated diaryl sulfides as serotonin transporter ligands: synthesis, structure-activity relationship study, and in vivo evaluation of fluorine-18-labeled compounds as PET imaging agents” (J Med Chem, 2005)

Columns and labels:
Type in all cases: cell-based
[1] = target: Sodium-dependent noradrenaline transporter (Homo sapiens, UniProt P23975); experiment: In vitro displacement of [3H]nisoxetine from human norepinephrine transporter expressed in HEK293 cells
Chain of Sodium-dependent noradrenaline transporter (P23975 whole entry): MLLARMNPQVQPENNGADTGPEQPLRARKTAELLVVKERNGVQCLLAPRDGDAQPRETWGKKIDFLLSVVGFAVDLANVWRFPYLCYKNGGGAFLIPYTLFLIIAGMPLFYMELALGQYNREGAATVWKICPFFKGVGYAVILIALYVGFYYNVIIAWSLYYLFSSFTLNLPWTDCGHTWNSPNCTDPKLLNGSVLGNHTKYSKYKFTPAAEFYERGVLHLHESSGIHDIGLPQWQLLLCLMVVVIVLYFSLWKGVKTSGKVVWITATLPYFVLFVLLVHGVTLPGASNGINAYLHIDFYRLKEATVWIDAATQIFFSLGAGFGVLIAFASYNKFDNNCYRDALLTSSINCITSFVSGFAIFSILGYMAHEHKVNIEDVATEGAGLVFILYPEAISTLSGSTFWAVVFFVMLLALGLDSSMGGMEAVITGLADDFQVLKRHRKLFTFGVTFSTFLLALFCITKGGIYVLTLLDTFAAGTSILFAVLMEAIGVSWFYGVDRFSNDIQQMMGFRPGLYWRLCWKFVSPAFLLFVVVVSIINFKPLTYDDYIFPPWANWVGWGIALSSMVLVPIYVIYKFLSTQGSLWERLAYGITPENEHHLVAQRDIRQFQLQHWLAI
Procedure, shortened: (§1)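 Competitive binding using cloned human transporters expressed in HEK-293 cells. NET was labelled with [³H]nisoxetine and DAT with [³H]GBR12935, following a previously published procedure.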

[2] = target: Sodium-dependent dopamine transporter (Homo sapiens, UniProt Q01959); experiment: In vitro displacement of [3H]GBR-12935 from human dopamine transporter expressed in HEK293 cells; procedure, shortened: as §1
Chain of Sodium-dependent dopamine transporter (Q01959 whole entry): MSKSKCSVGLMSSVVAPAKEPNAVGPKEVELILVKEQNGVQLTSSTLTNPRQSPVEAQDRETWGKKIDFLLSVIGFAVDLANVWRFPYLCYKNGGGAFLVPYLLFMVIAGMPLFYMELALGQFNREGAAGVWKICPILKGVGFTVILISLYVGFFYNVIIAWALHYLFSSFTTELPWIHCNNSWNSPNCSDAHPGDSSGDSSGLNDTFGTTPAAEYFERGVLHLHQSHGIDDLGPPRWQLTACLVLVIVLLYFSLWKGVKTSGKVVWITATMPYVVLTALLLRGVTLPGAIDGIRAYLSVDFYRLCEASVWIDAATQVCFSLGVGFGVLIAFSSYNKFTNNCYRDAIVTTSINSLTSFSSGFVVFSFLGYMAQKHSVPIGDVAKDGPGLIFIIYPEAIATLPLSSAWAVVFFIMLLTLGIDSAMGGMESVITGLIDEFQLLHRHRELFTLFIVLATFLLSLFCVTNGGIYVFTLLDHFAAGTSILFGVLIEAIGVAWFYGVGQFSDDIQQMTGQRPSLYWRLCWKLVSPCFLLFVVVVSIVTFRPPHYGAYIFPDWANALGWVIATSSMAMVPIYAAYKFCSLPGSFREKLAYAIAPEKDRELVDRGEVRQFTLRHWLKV

[3] = target: Sodium-dependent serotonin transporter (Homo sapiens, UniProt P31645); experiment: In vitro displacement of [3H]paroxetine from human serotonin transporter expressed in HEK293 cells
Chain of Sodium-dependent serotonin transporter (P31645 whole entry): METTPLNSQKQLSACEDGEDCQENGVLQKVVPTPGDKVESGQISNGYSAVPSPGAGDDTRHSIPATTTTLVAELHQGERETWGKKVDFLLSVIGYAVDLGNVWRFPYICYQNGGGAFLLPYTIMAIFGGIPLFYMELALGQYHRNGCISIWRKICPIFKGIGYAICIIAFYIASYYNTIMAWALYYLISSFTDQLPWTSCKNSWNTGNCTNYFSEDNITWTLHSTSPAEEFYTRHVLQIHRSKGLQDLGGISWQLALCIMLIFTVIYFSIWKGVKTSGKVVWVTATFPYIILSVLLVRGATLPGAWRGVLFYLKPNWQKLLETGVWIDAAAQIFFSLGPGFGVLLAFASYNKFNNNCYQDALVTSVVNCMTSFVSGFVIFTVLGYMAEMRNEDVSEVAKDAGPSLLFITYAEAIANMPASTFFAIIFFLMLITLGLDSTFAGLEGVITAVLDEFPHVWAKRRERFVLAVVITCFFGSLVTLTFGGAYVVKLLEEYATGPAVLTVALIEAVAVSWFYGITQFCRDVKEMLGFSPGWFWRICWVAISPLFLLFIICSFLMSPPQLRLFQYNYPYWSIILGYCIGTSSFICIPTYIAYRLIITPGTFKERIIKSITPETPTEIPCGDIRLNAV

Ki [1]	Ki [2]	Ki [3]	SMILES
> 10 µM	3.55 µM	–	CCCNCc1ccccc1Sc1ccc(C)cc1N
–	–	0.00119 µM	Cc1ccc(Sc2ccccc2CN(C)C)c(N)c1
